Measurements taken from ChEMBL document CHEMBL4610003 (Bioorg Med Chem, 2020).
In brackets after ≈: the same amount, converted by molar mass.

How the values were obtained:
[1] = tested on: Mycobacterium tuberculosis; assay: Antimycobacterial activity against Mycobacterium tuberculosis H37Rv assessed as bacterial growth inhibition under replicating, aerobic condition by microplate Alamar blue assay; format: functional
Procedure, shortened: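 Read-out is MIC90, the lowest concentration giving 90% growth inhibition of M.tb H37Rv, in µg/mL. Bacteria were grown under aerobic, replicating conditions (MABA).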

[2] = tested on: Mycobacterium tuberculosis; assay: Antimycobacterial activity against Mycobacterium tuberculosis H37Rv assessed as bacterial growth inhibition incubated for 10 days under anerobic condition followed by incubation under ambient gaseous condition for […] by low oxygen recovery assay; format: functional
Procedure, shortened: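 Read-out is MIC90, the lowest concentration giving 90% growth inhibition of M.tb H37Rv, in µg/mL. Bacteria were held under non-replicating, low-oxygen conditions (LORA).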

[3] = AUC (0 to infinity) in CD-1 mouse at 10 mg/kg, po via gavage administered as single dose; format: ADME, organism-based; parameters: dose 10 mg/kg, route oral, time infinity; details: in vivo
Procedure, shortened: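 Male CD-1 mice given a single 10 mg/kg dose by oral gavage. Exposure is reported as area under the curve from 0 to infinity in µg*h/mL.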

[4] = Protein binding in human plasma; format: ADME, cell-free; details: read-out: PPB
[5] = target: Voltage-gated inwardly rectifying potassium channel KCNH2 (Homo sapiens, UniProt Q12809); assay: Inhibition of human ERG
Sequence of Voltage-gated inwardly rectifying potassium channel KCNH2 (Q12809 whole entry): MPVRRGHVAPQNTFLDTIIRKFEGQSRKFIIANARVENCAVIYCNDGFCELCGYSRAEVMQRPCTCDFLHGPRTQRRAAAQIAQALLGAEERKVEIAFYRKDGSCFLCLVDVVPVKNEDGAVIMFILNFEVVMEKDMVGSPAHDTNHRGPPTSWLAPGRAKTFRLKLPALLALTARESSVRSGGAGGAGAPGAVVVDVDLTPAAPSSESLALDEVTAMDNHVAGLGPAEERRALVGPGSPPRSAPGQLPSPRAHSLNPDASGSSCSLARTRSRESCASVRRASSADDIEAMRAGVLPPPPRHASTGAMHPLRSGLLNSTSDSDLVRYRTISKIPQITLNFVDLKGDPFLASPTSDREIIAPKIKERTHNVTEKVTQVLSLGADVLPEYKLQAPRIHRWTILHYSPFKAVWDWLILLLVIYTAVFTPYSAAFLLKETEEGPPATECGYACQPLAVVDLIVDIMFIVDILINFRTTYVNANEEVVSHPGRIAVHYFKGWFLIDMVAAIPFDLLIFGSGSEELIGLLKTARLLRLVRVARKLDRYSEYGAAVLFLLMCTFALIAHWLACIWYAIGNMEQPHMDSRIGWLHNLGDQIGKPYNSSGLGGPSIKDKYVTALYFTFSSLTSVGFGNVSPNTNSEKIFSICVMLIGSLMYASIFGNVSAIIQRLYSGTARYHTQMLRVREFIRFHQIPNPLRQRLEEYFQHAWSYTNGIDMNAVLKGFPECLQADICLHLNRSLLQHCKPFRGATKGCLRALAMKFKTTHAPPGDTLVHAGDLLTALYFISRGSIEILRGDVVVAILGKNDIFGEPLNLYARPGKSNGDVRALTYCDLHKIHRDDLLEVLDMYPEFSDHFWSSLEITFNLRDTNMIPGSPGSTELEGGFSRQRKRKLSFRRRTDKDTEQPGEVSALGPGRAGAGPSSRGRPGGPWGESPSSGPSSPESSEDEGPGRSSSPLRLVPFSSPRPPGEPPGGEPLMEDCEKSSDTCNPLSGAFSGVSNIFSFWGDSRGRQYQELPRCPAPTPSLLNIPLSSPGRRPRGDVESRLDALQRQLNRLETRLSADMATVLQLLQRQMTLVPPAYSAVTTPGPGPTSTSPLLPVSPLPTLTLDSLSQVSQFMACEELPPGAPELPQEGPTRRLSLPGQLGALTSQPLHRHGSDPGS

[6] = Intrinsic clearance in human liver microsomes assessed per mg protein; format: ADME, Microsome; details: read-out: CLH
Procedure, shortened: (§1)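 Clearance of compound by human or mouse liver microsomes, expressed as µL/min/mg protein.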

[7] = Intrinsic clearance in mouse liver microsomes assessed per mg protein; format: ADME, Microsome; details: read-out: CLH; procedure, shortened: as §1
[8] = Clearance in CD-1 mouse at 2 to 3 mg/kg, iv administered as single bolus dose; format: ADME, organism-based; details: in vivo
Procedure, shortened: (§2)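 Male CD-1 mice received a single intravenous bolus at 2–3 mg/kg. Reported values are IV clearance and the apparent volume of distribution during the terminal phase, in L/kg.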

[9] = Apparent volume of distribution during terminal phase in CD-1 mouse at 2 to 3 mg/kg, iv administered as single bolus dose; format: ADME, organism-based; details: in vivo; procedure, shortened: as §2
[10] = Oral bioavailability in CD-1 mouse at 10 mg/kg administered via gavage as single dose; format: ADME, organism-based; details: in vivo
Vero = assay: Cytotoxicity against African green monkey Vero cells assessed as reduction in cell viability incubated for 72 hrs by […] assay; format: cell-based; details: Chlorocebus sabaeus
hERG (KCNH2) [11] = target: T1, hERG (KCNH2) (Homo sapiens, UniProt Q12809); assay: Inhibition of human ERG at 3 uM relative to control
T1 sequence (Q12809 whole entry): as above

hERG (KCNH2) [12] = target: T1, hERG (KCNH2); assay: Inhibition of human ERG at 10 uM relative to control

Structure (SMILES)	MIC90 [1]	MIC90 [2]	AUC(0-inf) [3]	fraction unbound [4]	IC50 [5]	microsomal CLint [6]	microsomal CLint [7]	clearance [8]	Vz/F [9]	bioavailability [10]	IC50 (Vero)	inhibition at 3 µM (hERG (KCNH2) [11])	inhibition at 10 µM (hERG (KCNH2) [12])
COc1nc2ccc(Br)cc2cc1[C@@H](c1ccccc1)[C@@](O)(CCN(C)C)c1cccc2ccccc12 [BEDAQUILINE]	0.03 µg/mL (≈ 0.054 µM)	0.06 µg/mL (≈ 0.108 µM)	17400 ng·h/mL	< 0.005	–	–	–	–	–	–	–	–	–
CCOc1cc([C@](O)(CCN(C)C)[C@H](c2cccc(C)c2)c2cc3cc(Br)ccc3nc2OC)cc(OC)n1 (racemic)	< 0.02 µg/mL	< 0.02 µg/mL	9400 ng·h/mL	–	> 10 µM	4.4 µL/min/mg	7.8 µL/min/mg	12 mL/min/kg	45 L/kg	65%	> 10 µg/mL	–	–
CCSc1cc([C@](O)(CCN(C)C)[C@H](c2cccc(C)c2)c2cc3cc(Br)ccc3nc2OC)cc(N(C)C)n1 (racemic)	0.14 µg/mL (≈ 0.224 µM)	0.12 µg/mL (≈ 0.192 µM)	–	–	–	–	–	–	–	–	–	23%	–
COc1nc2ccc(Br)cc2cc1[C@@H](c1cccc(C)c1F)[C@@](O)(CCN(C)C)c1cc(SC)nc(SC)c1 (racemic)	< 0.004 µg/mL	0.06 µg/mL (≈ 0.0951 µM)	–	–	–	–	–	–	–	–	–	13%	–
COc1cc([C@](O)(CCN(C)C)[C@@H](c2cc3cc(Br)ccc3nc2OC)c2ccnc(OC)c2OC)cc(OC(F)F)n1 (racemic)	< 0.004 µg/mL	< 0.004 µg/mL	9800 ng·h/mL	–	> 10 µM	2.1 µL/min/mg	4.9 µL/min/mg	8.7 mL/min/kg	27 L/kg	50%	> 10 µg/mL	–	–
CCSc1cc([C@](O)(CCN(C)C)[C@H](c2ccccc2)c2cc3cc(Br)ccc3nc2OC)cc(SCC)n1 (racemic)	0.02 µg/mL (≈ 0.0319 µM)	0.05 µg/mL (≈ 0.0798 µM)	4000 ng·h/mL	–	> 30 µM	2.3 µL/min/mg	17 µL/min/mg	11 mL/min/kg	30 L/kg	24%	> 10 µg/mL	–	–
COc1cc([C@](O)(CCN(C)C)[C@@H](c2cc3cc(Br)ccc3nc2OC)c2cccc(C)c2F)cc(OC(F)F)n1 (racemic)	0.01 µg/mL (≈ 0.0158 µM)	0.03 µg/mL (≈ 0.0473 µM)	–	–	–	–	–	–	–	–	–	–	3%
COc1cc([C@](O)(CCN(C)C)[C@@H](c2cc3cc(C#N)ccc3nc2OC)c2ccnc(OC)c2OC)cc(N(C)C)n1 (racemic)	0.06 µg/mL (≈ 0.102 µM)	0.06 µg/mL (≈ 0.102 µM)	3300 ng·h/mL	–	3.4 µM	8.4 µL/min/mg	16 µL/min/mg	26 mL/min/kg	14 L/kg	50%	> 10 µg/mL	–	–
CCSc1cc([C@](O)(CCN(C)C)[C@H](c2cccc(C)c2)c2cc3cc(C#N)ccc3nc2OC)cc(N(C)C)n1 (racemic)	0.12 µg/mL (≈ 0.211 µM)	0.17 µg/mL (≈ 0.298 µM)	–	–	–	–	–	–	–	–	–	51%	–
COc1cc([C@](O)(CCN(C)C)[C@@H](c2cc3cc(Br)ccc3nc2OC)c2ccnc(OC)c2OC)cc(OC(C)C)n1 (racemic)	< 0.01 µg/mL	< 0.01 µg/mL	5600 ng·h/mL	–	17 µM	6.4 µL/min/mg	6.7 µL/min/mg	6.8 mL/min/kg	19 L/kg	22%	> 10 µg/mL	–	–
CCOc1cc([C@](O)(CCN(C)C)[C@@H](c2cc3cc(Br)ccc3nc2OC)c2cccc(OC)c2F)cc(OC)n1 (racemic)	< 0.01 µg/mL	< 0.01 µg/mL	4000 ng·h/mL	–	> 30 µM	4.1 µL/min/mg	14 µL/min/mg	19 mL/min/kg	51 L/kg	46%	> 10 µg/mL	–	–
COc1cc([C@](O)(CCN(C)C)[C@@H](c2cc3cc(Br)ccc3nc2OC)c2ccnc(OC)c2OC)cc(OC2CCC2)n1 (racemic)	< 0.004 µg/mL	0.01 µg/mL (≈ 0.015 µM)	8400 ng·h/mL	–	> 10 µM	2.5 µL/min/mg	4.6 µL/min/mg	11 mL/min/kg	33 L/kg	56%	> 10 µg/mL	–	–
CCOc1cc([C@](O)(CCN(C)C)[C@@H](c2cc3cc(Br)ccc3nc2OC)c2c(OC)cncc2OC)cc(OC(C)C)n1 (racemic)	< 0.02 µg/mL	< 0.02 µg/mL	33000 ng·h/mL	–	> 10 µM	1.1 µL/min/mg	2.3 µL/min/mg	2.7 mL/min/kg	20 L/kg	58%	> 10 µg/mL	–	–
COc1cc([C@](O)(CCN(C)C)[C@@H](c2cc3cc(Br)ccc3nc2OC)c2cccc(OC)c2F)cc(OC)n1 (racemic) [TBAJ-587]	–	0.01 µg/mL (≈ 0.0163 µM)	–	< 0.005	–	2.2 µL/min/mg	–	–	–	–	–	–	–
CCSc1cc([C@](O)(CCN(C)C)[C@@H](c2cc3cc(C#N)ccc3nc2OC)c2cccc(C)c2F)cc(SCC)n1 (racemic)	< 0.02 µg/mL	0.06 µg/mL (≈ 0.0992 µM)	4000 ng·h/mL	–	> 10 µM	9.1 µL/min/mg	33 µL/min/mg	9.4 mL/min/kg	41 L/kg	22%	> 10 µg/mL	–	–
COc1cccc([C@H](c2cc3cc(Br)ccc3nc2OC)[C@@](O)(CCN(C)C)c2cc(SC)nc(SC)c2)c1F (racemic)	< 0.02 µg/mL	< 0.02 µg/mL	8400 ng·h/mL	–	> 10 µM	3.4 µL/min/mg	17 µL/min/mg	13 mL/min/kg	15 L/kg	66%	9.6 µg/mL (≈ 14.8 µM)	–	–
CCSc1cc([C@](O)(CCN(C)C)[C@@H](c2cc3cc(Br)ccc3nc2OC)c2cccc(OC)c2F)cc(SCC)n1 (racemic)	< 0.02 µg/mL	< 0.02 µg/mL	11900 ng·h/mL	–	> 10 µM	4.9 µL/min/mg	12 µL/min/mg	3.6 mL/min/kg	14 L/kg	25%	6.5 µg/mL (≈ 9.63 µM)	–	–
COc1cc([C@](O)(CCN(C)C)[C@@H](c2cc3cc(Br)ccc3nc2OC)c2cc(OC)nc(OC)c2OC)cc(OC)n1 (racemic) [TBAJ-876]	–	–	–	< 0.005	–	–	–	–	–	–	–	–	–
COc1cc([C@](O)(CCN(C)C)[C@@H](c2cc3cc(Br)ccc3nc2OC)c2cccc(OC)c2F)cc(OC(F)F)n1 (racemic)	0.04 µg/mL (≈ 0.0615 µM)	< 0.02 µg/mL	14400 ng·h/mL	–	> 30 µM	0.1 µL/min/mg	6.4 µL/min/mg	9.7 mL/min/kg	18 L/kg	83%	> 10 µg/mL	–	–
COc1cc([C@](O)(CCN(C)C)[C@@H](c2cc3cc(C#N)ccc3nc2OC)c2cccc(C)c2F)cc(OC(F)F)n1 (racemic)	0.01 µg/mL (≈ 0.0172 µM)	0.03 µg/mL (≈ 0.0517 µM)	8600 ng·h/mL	–	> 30 µM	0.6 µL/min/mg	5.9 µL/min/mg	13 mL/min/kg	38 L/kg	66%	> 10 µg/mL	–	–
